Experimental data published in ChEMBL document CHEMBL4425120, “N1-Azinylsulfonyl-1H-indoles: 5-HT6 Receptor Antagonists with Procognitive and Antidepressant-Like Properties” (ACS Med Chem Lett, 2016).
Calls of active or inactive are those of the source. No cut-off for these calls is given here.

Tests used:
[1] = molecular target: T1, 5-hydroxytryptamine receptor 6 (Homo sapiens, UniProt P50406); experiment: Displacement of [3H]-LSD from human 5-HT6 receptor expressed in HEK293 cells by microbeta liquid scintillation counting; format: cell-based
T1 sequence (P50406 whole entry): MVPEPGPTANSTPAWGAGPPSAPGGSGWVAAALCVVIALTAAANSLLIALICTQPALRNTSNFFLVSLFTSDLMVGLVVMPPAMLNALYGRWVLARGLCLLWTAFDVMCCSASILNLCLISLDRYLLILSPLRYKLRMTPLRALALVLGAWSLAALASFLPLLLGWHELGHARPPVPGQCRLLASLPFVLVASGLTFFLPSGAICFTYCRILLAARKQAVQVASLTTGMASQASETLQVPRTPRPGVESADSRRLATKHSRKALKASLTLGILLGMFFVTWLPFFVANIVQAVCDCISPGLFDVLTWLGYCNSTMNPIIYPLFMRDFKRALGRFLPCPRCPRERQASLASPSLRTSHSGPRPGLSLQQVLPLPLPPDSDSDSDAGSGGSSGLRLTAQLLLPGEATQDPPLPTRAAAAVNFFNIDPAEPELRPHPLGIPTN
Outline: (§1)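 Ki values reported as the mean of two independent radioligand binding experiments.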

[2] = organism: Homo sapiens; experiment: Selectivity ratio of Ki for human D2L receptor expressed in HEK293 cells to Ki for human 5-HT6 receptor expressed in HEK293 cells; format: cell-based
[3] = organism: Homo sapiens; experiment: Selectivity ratio of Ki for human 5-HT7B receptor expressed in HEK293 cells to Ki for human 5-HT6 receptor expressed in HEK293 cells; format: cell-based
[4] = organism: Homo sapiens; experiment: Selectivity ratio of Ki for human 5-HT2A receptor expressed in HEK293 cells to Ki for human 5-HT6 receptor expressed in HEK293 cells; format: cell-based
[5] = molecular target: 5-hydroxytryptamine receptor 2A (Homo sapiens, UniProt P28223); experiment: Displacement of [3H]-Ketanserin from human 5-HT2A receptor expressed in HEK293 cells by microbeta liquid scintillation counting; format: cell-based; outline: as §1
Chain of 5-hydroxytryptamine receptor 2A (P28223 whole entry): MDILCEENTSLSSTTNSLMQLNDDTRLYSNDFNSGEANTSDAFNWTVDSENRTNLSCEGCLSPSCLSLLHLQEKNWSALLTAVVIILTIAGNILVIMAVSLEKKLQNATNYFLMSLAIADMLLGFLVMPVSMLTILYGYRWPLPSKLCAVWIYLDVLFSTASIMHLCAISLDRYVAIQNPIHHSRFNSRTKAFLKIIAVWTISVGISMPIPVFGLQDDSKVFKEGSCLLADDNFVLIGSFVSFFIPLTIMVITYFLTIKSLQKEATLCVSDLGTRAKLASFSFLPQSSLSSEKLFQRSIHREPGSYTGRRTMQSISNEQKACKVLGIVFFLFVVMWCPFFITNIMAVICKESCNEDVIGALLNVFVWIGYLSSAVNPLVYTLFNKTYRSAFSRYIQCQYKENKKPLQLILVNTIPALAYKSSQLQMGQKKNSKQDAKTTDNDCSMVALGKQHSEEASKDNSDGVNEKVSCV

[6] = molecular target: 5-hydroxytryptamine receptor 7 (Homo sapiens, UniProt P34969); experiment: Displacement of [3H]-5-CT from human 5-HT7B receptor expressed in HEK293 cells by microbeta liquid scintillation counting; format: cell-based; outline: as §1
Chain of 5-hydroxytryptamine receptor 7 (P34969 whole entry): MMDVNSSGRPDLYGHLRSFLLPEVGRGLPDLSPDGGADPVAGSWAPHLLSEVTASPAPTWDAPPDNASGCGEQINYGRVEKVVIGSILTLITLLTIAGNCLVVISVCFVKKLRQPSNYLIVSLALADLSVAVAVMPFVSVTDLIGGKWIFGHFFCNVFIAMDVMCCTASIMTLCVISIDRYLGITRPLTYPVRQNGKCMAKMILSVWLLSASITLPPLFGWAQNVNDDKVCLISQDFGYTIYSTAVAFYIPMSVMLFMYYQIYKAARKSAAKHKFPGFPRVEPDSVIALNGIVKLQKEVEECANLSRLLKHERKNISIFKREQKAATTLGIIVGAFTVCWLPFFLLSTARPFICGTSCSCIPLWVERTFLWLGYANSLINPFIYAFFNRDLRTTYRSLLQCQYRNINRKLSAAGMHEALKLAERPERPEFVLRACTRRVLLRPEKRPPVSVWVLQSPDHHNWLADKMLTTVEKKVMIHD

[7] = molecular target: T2, 5-hydroxytryptamine receptor 1A (Homo sapiens, UniProt P08908); experiment: Displacement of [3H]-8-OH-DPAT from human 5-HT1A receptor expressed in HEK293 cells by microbeta liquid scintillation counting; format: cell-based; outline: as §1
T2 sequence (P08908 whole entry): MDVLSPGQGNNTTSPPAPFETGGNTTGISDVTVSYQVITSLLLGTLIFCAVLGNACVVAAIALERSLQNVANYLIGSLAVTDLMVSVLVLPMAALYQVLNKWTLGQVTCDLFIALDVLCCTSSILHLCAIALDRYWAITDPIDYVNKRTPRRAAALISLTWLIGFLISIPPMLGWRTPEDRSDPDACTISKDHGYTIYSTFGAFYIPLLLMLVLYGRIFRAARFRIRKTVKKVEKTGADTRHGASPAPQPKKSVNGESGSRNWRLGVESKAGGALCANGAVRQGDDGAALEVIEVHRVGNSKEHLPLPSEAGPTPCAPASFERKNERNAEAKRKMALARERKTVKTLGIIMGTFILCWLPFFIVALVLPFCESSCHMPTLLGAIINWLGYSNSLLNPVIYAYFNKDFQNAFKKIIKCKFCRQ

[8] = molecular target: D(2) dopamine receptor (Homo sapiens, UniProt P14416); experiment: Displacement of [3H]-Raclopride from human D2L receptor expressed in HEK293 cells by microbeta liquid scintillation counting; format: cell-based; outline: as §1
Chain of D(2) dopamine receptor (P14416 whole entry): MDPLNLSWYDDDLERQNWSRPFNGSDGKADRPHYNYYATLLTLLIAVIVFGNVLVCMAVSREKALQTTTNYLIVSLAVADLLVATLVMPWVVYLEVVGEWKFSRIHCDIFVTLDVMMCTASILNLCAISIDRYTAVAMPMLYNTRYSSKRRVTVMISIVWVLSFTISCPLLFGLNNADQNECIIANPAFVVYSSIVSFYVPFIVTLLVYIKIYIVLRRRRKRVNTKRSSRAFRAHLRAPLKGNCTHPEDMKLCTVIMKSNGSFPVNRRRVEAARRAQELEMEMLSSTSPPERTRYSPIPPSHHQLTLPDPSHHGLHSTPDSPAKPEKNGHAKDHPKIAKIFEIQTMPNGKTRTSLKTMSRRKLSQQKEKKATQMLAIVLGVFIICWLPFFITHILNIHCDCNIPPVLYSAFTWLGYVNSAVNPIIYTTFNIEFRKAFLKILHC

[9] = organism: Homo sapiens; experiment: Selectivity ratio of Ki for human 5-HT1A receptor expressed in HEK293 cells to Ki for human 5-HT6 receptor expressed in HEK293 cells; format: cell-based
[10] = Toxicity in Sprague-Dawley rat assessed as effect on locomotory activity at 0.3 to 3 mg/kg, ip measured for 5 mins by open field test; format: organism-based; settings: in vivo
[11] = system: Rattus norvegicus; experiment: Antidepressant activity in Sprague-Dawley rat assessed as reduction in immobility time at 3 mg/kg, ip adminstered 60 mins prior to testing measured for 5 mins by forced swimming test; format: functional, organism-based
Outline: (§2)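 Modified forced swim test in rats, compounds given i.p.; immobility and climbing times scored against a vehicle-treated group; N = 7–8 animals per group; mean ± SEM.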

[12] = molecular target: 5-hydroxytryptamine receptor 6 (Rattus norvegicus, UniProt P31388); experiment: Displacement of [3H]Lu AE60157 from rat brain 5-HT6 receptor
Chain of 5-hydroxytryptamine receptor 6 (Rattus norvegicus, UniProt P31388) (P31388 whole entry): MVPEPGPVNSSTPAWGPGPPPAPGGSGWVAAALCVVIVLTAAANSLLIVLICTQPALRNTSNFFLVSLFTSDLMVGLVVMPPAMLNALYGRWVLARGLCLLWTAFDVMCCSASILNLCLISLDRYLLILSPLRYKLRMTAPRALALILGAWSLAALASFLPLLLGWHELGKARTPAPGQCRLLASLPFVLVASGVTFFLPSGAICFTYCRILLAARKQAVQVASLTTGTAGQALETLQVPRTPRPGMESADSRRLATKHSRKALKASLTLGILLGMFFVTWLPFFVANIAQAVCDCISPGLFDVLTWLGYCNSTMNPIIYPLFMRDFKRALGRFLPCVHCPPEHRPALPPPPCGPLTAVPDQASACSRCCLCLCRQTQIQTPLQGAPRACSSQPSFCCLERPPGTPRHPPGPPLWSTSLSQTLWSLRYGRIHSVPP

[13] = system: Rattus norvegicus; experiment: Antidepressant activity in Sprague-Dawley rat assessed as increase in climbing time at 3 mg/kg, ip adminstered 60 mins prior to testing measured for 5 mins by forced swimming test; format: functional, organism-based; outline: as §2
[14] = system: Rattus norvegicus; experiment: Antianxietic activity in ip dosed Wistar rat assessed as increase in number of licks accepted measured for 5 mins by Vogel conflict drinking test; format: functional; settings: read-out: MED
[15] = system: Rattus norvegicus; experiment: Cognitive enhancing effect in Sprague-Dawley rat assessed as reversal of PCP induced memory deficit at 0.3 to 1 mg/kg, ip administered 1 hour and 15 mins before familiarization phase by novel object recognition test; format: functional, organism-based
Outline: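 Novel object recognition in rats with PCP-induced memory deficit; compounds given i.p.; groups compared with vehicle and with PCP; N = 7–12 animals per group; mean ± SEM.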

[16] = system: Rattus norvegicus; experiment: Antianxietic activity in ip dosed Wistar rat assessed as increase in number of shocks accepted measured for 5 mins by Vogel conflict drinking test; format: functional; settings: read-out: MED
[17] = molecular target: T1, 5-hydroxytryptamine receptor 6; experiment: Inhibition of 5-HT6 receptor (unknown origin)

**Q.** For `COc1ccc2c(c1)c(C1=CCNCC1)cn2S(=O)(=O)c1cnc2ccccc2c1`, which Ki [1] is on record?
**A.** The Ki was 8 nM.

**Q.** For `O=S(=O)(c1cc2ccccc2cn1)n1cc(C2=CCNCC2)c2ccc(Cl)cc21`, which Ki [1] is on record?
**A.** Its Ki is 102 nM.

**Q.** For `Cc1c(C2=CCNCC2)c2ccccc2n1S(=O)(=O)c1cc2ccccc2cn1`, which Ki [1] is on record?
**A.** The Ki was 20 nM.

**Q.** Which Ki [1] does the source give for `O=S(=O)(c1ccc2cccnc2c1)n1cc(C2=CCNCC2)c2ccccc21` here?
**A.** The Ki was 7 nM.

**Q.** Which Ki [1] does the source give for `O=S(=O)(c1cncc2ccccc12)n1cc(C2=CCNCC2)c2ccccc21` here?
**A.** The Ki was 5 nM.

**Q.** For `COc1ccc2c(c1)c(C1CCNCC1)cn2S(=O)(=O)c1ccc2cccnc2c1`, which Ki [1] is on record?
**A.** Its Ki is 30 nM.

**Q.** With `CCCCN1CC=C(c2cn(S(=O)(=O)c3ccc4cccnc4c3)c3ccc(OC)cc23)CC1` as the compound, how does the Ki [1] read?
**A.** The Ki was 219 nM.

**Q.** Which Ki [1] does the source give for `CCCN1CC=C(c2cn(S(=O)(=O)c3ccc4cccnc4c3)c3ccc(OC)cc23)CC1` here?
**A.** Its Ki is 247 nM.

**Q.** For `COc1ccc2c(c1)c(C1=CCNCC1)cn2S(=O)(=O)c1cccc2ncccc12`, which Ratio Ki [2] is on record?
**A.** The Ratio Ki was 70.

**Q.** And the Ratio Ki [3]?
**A.** The Ratio Ki was 70.

**Q.** And the Ratio Ki [4]?
**A.** The Ratio Ki was 70.

**Q.** What about the Ki [5] of the same compound?
**A.** Its Ki is 1550 nM.

**Q.** And the Ki [6]?
**A.** Its Ki is 2350 nM.

**Q.** What about the Ki [1] of the same compound?
**A.** Its Ki is 4 nM.

**Q.** What about the Ki [7] of the same compound?
**A.** Its Ki is 2940 nM.

**Q.** And the Ki [8]?
**A.** The Ki was 302 nM.

**Q.** What about the Ratio Ki [9] of the same compound?
**A.** The Ratio Ki was 70.

**Q.** Which Ki [1] does the source give for `O=S(=O)(c1cccc2ncccc12)n1cc(C2=CCNCC2)c2cc(Cl)ccc21` here?
**A.** Its Ki is 11 nM.

**Q.** Which Ratio Ki [2] does the source give for `O=S(=O)(c1ccc2ncccc2c1)n1cc(C2=CCNCC2)c2ccccc21` here?
**A.** Its Ratio Ki is 70.

**Q.** And the Ratio Ki [3]?
**A.** The Ratio Ki was 70.

**Q.** And the Ratio Ki [4]?
**A.** The Ratio Ki was 70.

**Q.** And the Ki [5]?
**A.** Its Ki is 1410 nM.

**Q.** And the Ki [6]?
**A.** The Ki was 6660 nM.

**Q.** And the Ki [1]?
**A.** Its Ki is 20 nM.

**Q.** What about the Ki [7] of the same compound?
**A.** Its Ki is 1870 nM.

**Q.** And the Ki [8]?
**A.** Its Ki is 1410 nM.

**Q.** And the Ratio Ki [9]?
**A.** Its Ratio Ki is 70.

**Q.** With `O=S(=O)(c1ccc2cccnc2c1)n1cc(C2=CCNCC2)c2cc(Cl)ccc21` as the compound, how does the Ratio Ki [2] read?
**A.** The Ratio Ki was 70.

**Q.** What about the Ratio Ki [3] of the same compound?
**A.** The Ratio Ki was 70.

**Q.** And the Ratio Ki [4]?
**A.** The Ratio Ki was 70.

**Q.** And the Ki [5]?
**A.** The Ki was 2590 nM.

**Q.** And the Ki [6]?
**A.** Its Ki is 7320 nM.

**Q.** And the Ki [1]?
**A.** Its Ki is 9 nM.

**Q.** And the Ki [7]?
**A.** The Ki was 2470 nM.

**Q.** And the Ki [8]?
**A.** The Ki was 1170 nM.

**Q.** And the Ratio Ki [9]?
**A.** Its Ratio Ki is 70.

**Q.** With `COc1ccc2c(c1)c(C1=CCN(C)CC1)cn2S(=O)(=O)c1ccc2cccnc2c1` as the compound, how does the Ki [1] read?
**A.** Its Ki is 82 nM.

**Q.** With `COc1ccc2c(c1)c(C1CCNCC1)cn2S(=O)(=O)c1cncc2ccccc12` as the compound, how does the Ki [1] read?
**A.** The Ki was 24 nM.

**Q.** With `COc1ccc2c(c1)c(C1=CCNCC1)cn2S(=O)(=O)c1ccc2ncccc2c1` as the compound, how does the Ki [1] read?
**A.** The Ki was 14 nM.

**Q.** With `O=S(=O)(c1cnc2ccccc2c1)n1cc(C2=CCNCC2)c2ccccc21` as the compound, how does the Ki [1] read?
**A.** The Ki was 13 nM.

**Q.** Which Ki [1] does the source give for `O=S(=O)(c1ccc2ncccc2c1)n1cc(C2=CCNCC2)c2ccc(Cl)cc21` here?
**A.** Its Ki is 112 nM.

**Q.** Which Ki [1] does the source give for `O=S(=O)(c1cnc2ccccc2c1)n1cc(C2=CCNCC2)c2ccc(Cl)cc21` here?
**A.** Its Ki is 37 nM.

**Q.** For `O=S(=O)(c1ccccc1)c1cnc2c(N3CCNCC3)cccc2c1` [INTEPIRDINE], which Activity [10] is on record?
**A.** Its Activity is “Non-Toxic”.

**Q.** And the Activity [11]?
**A.** The Activity was “Active”.

**Q.** What about the Ki [12] of the same compound?
**A.** Its Ki is 0.234 nM.

**Q.** What about the Activity [13] of the same compound?
**A.** Its Activity is “Active”.

**Q.** And the minimal effective dose [14]?
**A.** Its minimal effective dose is 3 mg/kg.

**Q.** And the Activity [15]?
**A.** The Activity was “Active”.

**Q.** And the minimal effective dose [16]?
**A.** The minimal effective dose was 3 mg/kg.

**Q.** Which Ki [17] does the source give for `CSc1nn2c(C)cc(C)nc2c1S(=O)(=O)c1ccccc1` here?
**A.** Its Ki is 2.1 nM.

**Q.** For `O=S(=O)(c1cncc2ccccc12)n1cc(C2=CCNCC2)c2cc(Cl)ccc21`, which Ki [1] is on record?
**A.** Its Ki is 18 nM.

**Q.** For `O=S(=O)(c1cc2ccccc2cn1)n1cc(C2=CCNCC2)c2ccccc21`, which Ki [1] is on record?
**A.** The Ki was 12 nM.

**Q.** With `Cc1c(C2=CCNCC2)c2ccccc2n1S(=O)(=O)c1ccc2cccnc2c1` as the compound, how does the Ki [1] read?
**A.** The Ki was 18 nM.

**Q.** With `O=S(=O)(c1cnc2ccccc2c1)n1cc(C2=CCNCC2)c2cc(Cl)ccc21` as the compound, how does the Ki [1] read?
**A.** Its Ki is 11 nM.

**Q.** With `COc1ccc2c(c1)c(C1=CCNCC1)cn2S(=O)(=O)c1cc2ccccc2cn1` as the compound, how does the Ki [1] read?
**A.** The Ki was 6 nM.

**Q.** Which Ki [1] does the source give for `O=S(=O)(c1ccc2cccnc2c1)n1cc(C2=CCNCC2)c2ccc(Cl)cc21` here?
**A.** Its Ki is 22 nM.
